The structures appear in SMILES notation. Activity calls are given as the source filed them. The calls are words filed in the database; no cut-off is given here.

A short description of data set [1]: Cytotoxicity against human primary CLL cells assessed as cell death after 48 hrs by annexin V/propidium iodide-staining based flow cytometry. The data set is classed as functional. As to conditions: read-out: LC50 (the source's name). A digest of the protocol: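 Primary patient CLL cells were isolated by Histopaque density gradient, phenotyped by flow cytometry and used within 24 h. Culture was RPMI with 10% FBS, 1% glutamate and 1% pen/strep, plus IL-4 5 ng/ml added with compound, at 37 °C, 5% CO2. Cells at 1,000,000 cells/ml were treated from 1 nM upward for 48 h, in triplicate. Annexin V-FITC/PI was read by flow cytometry, and LC50 came from sigmoidal dose-response fits.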
In general terms: In flow cytometry, cells or beads pass a laser one at a time.

Data set [2] has as its system JJN-3. As to the kind of experiment: Cytotoxicity against human JJN-3 cells assessed as cell death after 48 hrs by annexin V/propidium iodide-staining based flow cytometry. As to conditions: JJN-3, 48 h, read-out: LC50 (the source's name). The data set is classed as functional. The method in brief:
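JJN-3 cells were grown in DMEM with 20% FBS, 1% pen/strep and 1% pyruvate at 37 °C, 5% CO2. They were seeded at 1,000,000 cells/ml and exposed to compound from 1 nM upward for 48 h, in triplicate. Cell death was measured by Annexin V-FITC/propidium iodide flow cytometry, and LC50 was derived from sigmoidal dose-response curves.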

Data set [3] is described as follows: Cytotoxicity against human B cells assessed as cell death after 48 hrs by annexin V/propidium iodide-staining based flow cytometry. To be noted: read-out: LC50. A digest of the protocol:
(§1)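 Normal peripheral blood B or T cells from three donors were isolated by Histopaque density gradient and phenotyped for CD19/CD3/CD38/CD49d. They were used within 24 h in RPMI with 10% FBS, 1% glutamate and 1% pen/strep at 37 °C, 5% CO2. Cells at 1,000,000 cells/ml were exposed from 1 nM upward for 48 h, in triplicate. FITC-Annexin V/PI staining was read by flow cytometry, and LC50 was taken from the dose-response curves.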

Data set [4] is described as follows: Cytotoxicity against human T cells assessed as cell death after 48 hrs by annexin V/propidium iodide-staining based flow cytometry. To be noted: read-out: LC50. The method in brief: as §1
Data set [5] in a line: Therapeutic index, ratio of LC50 for human B cells to LC50 for human primary CLL cells. The data set is classed as toxicity. As to conditions: B cells versus primary CLL cells, read-out: TI.
A short description of data set [6]: Therapeutic index, ratio of LC50 for human T cells to LC50 for human primary CLL cells. The data set is classed as toxicity. As to conditions: T cells versus primary CLL cells, read-out: TI.
Data set [7] concerns the target T1, Nuclear factor NF-kappa-B p105 subunit (Homo sapiens) (UniProt P19838).
T1 sequence (whole entry): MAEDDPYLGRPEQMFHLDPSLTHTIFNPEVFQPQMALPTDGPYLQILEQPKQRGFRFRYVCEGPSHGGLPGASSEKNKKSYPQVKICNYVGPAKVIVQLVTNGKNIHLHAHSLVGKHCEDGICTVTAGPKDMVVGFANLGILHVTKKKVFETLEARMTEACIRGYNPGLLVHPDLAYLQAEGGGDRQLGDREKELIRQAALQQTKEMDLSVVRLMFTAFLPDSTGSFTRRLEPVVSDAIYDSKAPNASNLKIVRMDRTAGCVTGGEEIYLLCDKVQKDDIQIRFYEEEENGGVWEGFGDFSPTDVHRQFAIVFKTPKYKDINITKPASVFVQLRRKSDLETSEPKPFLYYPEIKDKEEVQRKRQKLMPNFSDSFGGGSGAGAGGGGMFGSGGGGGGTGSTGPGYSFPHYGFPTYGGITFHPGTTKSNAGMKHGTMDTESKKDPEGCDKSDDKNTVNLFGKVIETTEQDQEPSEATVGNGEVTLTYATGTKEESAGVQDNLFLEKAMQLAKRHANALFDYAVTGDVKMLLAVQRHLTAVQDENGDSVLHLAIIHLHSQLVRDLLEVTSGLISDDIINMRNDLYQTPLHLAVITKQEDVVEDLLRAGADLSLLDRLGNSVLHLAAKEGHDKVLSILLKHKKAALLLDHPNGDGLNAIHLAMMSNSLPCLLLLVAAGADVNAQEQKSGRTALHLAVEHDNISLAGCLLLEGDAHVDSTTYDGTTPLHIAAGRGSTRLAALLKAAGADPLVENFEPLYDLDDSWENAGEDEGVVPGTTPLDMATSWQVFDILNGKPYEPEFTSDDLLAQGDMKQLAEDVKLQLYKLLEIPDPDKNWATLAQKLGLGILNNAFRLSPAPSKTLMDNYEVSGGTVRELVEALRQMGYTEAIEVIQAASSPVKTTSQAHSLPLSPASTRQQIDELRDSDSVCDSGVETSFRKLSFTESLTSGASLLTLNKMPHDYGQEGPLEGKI
The data set is described as follows: Inhibition of NF-kappaB in human JJN-3 cells assessed as reduction in p50 DNA binding activity up to 30 nM after 4 hrs by ELISA. The data set is classed as cell-based.

Data set [8] has as its target T2, Nuclear factor NF-kappa-B p100 subunit (Homo sapiens) (UniProt Q00653).
T2 sequence (whole entry): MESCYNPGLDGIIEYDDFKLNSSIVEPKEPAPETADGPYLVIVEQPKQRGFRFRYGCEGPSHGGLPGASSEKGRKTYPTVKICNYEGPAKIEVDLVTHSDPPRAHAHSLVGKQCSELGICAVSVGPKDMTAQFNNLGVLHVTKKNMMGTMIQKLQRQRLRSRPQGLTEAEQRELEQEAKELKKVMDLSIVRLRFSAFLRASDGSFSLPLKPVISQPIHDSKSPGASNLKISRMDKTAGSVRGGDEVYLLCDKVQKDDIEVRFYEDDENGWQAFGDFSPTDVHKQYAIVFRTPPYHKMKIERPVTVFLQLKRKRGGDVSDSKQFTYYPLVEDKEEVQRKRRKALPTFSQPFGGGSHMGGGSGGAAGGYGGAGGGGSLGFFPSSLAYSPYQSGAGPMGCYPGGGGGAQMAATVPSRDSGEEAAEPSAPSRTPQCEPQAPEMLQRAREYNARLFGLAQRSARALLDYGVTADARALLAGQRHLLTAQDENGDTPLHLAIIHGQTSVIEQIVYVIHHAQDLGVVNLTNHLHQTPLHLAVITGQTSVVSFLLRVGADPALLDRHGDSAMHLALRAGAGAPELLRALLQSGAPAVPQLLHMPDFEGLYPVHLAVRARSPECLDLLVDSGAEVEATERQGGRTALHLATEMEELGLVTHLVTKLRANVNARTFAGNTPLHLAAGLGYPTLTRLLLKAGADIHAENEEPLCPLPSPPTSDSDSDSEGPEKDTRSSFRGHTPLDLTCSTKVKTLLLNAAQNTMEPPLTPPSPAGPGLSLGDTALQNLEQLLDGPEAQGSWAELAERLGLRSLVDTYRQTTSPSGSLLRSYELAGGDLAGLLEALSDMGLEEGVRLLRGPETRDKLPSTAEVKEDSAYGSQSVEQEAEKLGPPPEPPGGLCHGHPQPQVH
As to the kind of experiment: Inhibition of NF-kappaB in human JJN-3 cells assessed as reduction in p52 DNA binding activity up to 30 nM after 4 hrs by ELISA. The data set is classed as cell-based. In general terms: An ELISA detects its analyte on a solid surface through an enzyme-linked reagent.

For data set [9], the target named is T3, Transcription factor RelB (Homo sapiens) (UniProt Q01201).
T3 sequence (whole entry): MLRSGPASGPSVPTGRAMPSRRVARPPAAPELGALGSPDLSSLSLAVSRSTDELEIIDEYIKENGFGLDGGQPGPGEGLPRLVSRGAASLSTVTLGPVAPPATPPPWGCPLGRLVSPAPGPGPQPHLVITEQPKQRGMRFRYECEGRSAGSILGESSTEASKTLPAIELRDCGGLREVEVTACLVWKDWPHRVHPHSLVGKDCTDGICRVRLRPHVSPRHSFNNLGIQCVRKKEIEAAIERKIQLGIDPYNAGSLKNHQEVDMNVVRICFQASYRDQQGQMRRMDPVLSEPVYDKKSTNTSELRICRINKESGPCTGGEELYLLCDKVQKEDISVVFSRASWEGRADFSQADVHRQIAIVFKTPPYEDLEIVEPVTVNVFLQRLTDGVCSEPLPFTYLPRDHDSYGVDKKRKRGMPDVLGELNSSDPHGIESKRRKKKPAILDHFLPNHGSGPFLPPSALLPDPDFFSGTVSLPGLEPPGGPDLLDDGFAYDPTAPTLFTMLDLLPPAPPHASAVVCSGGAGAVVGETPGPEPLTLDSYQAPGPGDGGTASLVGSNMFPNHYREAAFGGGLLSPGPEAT
The data set is described as follows: Inhibition of NF-kappaB in human JJN-3 cells assessed as reduction in RelB DNA binding activity up to 30 nM after 4 hrs by ELISA. Type of data set: cell-based.

The target of data set [10] is Transcription factor p65 (Homo sapiens) (UniProt Q04206). As to the kind of experiment: Inhibition of NF-kappaB in human JJN-3 cells assessed as reduction in p65 DNA binding activity up to 30 nM after 4 hrs by ELISA. The data set is classed as cell-based.
Chain of Transcription factor p65 (Homo sapiens) (Q04206 whole entry): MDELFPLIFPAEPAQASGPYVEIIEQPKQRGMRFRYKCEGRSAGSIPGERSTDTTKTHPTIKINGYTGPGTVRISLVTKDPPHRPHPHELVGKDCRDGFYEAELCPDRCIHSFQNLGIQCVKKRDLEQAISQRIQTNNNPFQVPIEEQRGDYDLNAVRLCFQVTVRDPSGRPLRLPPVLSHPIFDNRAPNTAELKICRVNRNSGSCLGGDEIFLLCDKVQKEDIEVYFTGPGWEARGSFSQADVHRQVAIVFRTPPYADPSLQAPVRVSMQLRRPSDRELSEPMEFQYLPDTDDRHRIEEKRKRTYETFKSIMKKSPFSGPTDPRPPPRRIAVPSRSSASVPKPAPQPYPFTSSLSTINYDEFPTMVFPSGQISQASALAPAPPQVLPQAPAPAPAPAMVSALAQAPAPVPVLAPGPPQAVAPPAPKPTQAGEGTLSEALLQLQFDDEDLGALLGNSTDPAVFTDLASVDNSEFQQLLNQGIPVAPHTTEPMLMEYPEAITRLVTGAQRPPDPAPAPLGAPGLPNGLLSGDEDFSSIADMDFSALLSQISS

Regarding `COC(=O)c1cc(NC(=O)c2cc3cc(NC(=O)CCCOc4cc5c(cc4OC)C(=O)N4CCC[C@H]4C=N5)ccc3o2)cn1C`, the figures for the CC50 in data set [1] and in data set [2] were 7.5 nM and 30 nM, respectively. Also, the CC50 at 48 h in [3] came out at 930 nM; in data set [4], 1700 nM. The results for the selectivity ratio in data set [5] and in data set [6] were 124 and 227, respectively. Moreover, the inhibition result in data set [7] and in data set [8] was “inactive” throughout. The inhibition entry in [9] is “Active”.

Regarding `CCOc1ccc(NC(=O)CCCOc2cc3c(cc2OC)C(=O)N2CCC[C@H]2C=N3)cc1`, the results for the CC50 in [1] and in data set [2] were 5.8 nM and 15.6 nM, respectively. The CC50 at 48 h was found to be 750 nM in [3] and 3000 nM in data set [4]. For the same compound, the selectivity ratio came to 129 in data set [5] and 517 in [6]. Besides, the inhibition entry in data set [10], in [8] and in [9] was “inactive” each time. In addition, in data set [7], the inhibition result was “Active”.
